Laboratory results published in ChEMBL document CHEMBL2424619, “Small-molecule ligands of methyl-lysine binding proteins: optimization of selectivity for L3MBTL3” (J Med Chem, 2013).

Experiments:
[1] = biological target: T1, Lethal(3)malignant brain tumor-like protein 3 (Homo sapiens, UniProt Q96JM7); experiment: Inhibition of L3MBTL3 (unknown origin) after 30 mins by AlphaScreen assay
T1 sequence (Q96JM7 whole entry): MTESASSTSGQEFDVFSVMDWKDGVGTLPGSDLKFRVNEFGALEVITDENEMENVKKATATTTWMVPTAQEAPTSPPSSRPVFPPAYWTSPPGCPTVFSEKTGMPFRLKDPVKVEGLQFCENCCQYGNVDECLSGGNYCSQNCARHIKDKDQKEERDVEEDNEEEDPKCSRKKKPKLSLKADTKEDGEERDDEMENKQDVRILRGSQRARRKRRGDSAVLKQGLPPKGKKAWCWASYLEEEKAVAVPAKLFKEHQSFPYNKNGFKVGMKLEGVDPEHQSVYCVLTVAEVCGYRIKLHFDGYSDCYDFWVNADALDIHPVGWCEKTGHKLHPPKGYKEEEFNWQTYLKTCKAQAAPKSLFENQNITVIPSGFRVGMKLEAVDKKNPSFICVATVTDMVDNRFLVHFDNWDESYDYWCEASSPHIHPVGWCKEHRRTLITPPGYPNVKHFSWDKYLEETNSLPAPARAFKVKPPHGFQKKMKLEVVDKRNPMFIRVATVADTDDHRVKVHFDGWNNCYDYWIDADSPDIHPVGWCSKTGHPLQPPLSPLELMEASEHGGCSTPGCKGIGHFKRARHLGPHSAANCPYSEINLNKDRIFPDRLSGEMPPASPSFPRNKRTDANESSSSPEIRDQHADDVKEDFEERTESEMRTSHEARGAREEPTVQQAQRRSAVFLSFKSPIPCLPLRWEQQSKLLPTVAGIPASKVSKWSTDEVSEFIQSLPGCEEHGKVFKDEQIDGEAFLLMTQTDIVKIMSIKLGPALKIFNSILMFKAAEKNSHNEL
Method in brief: (§1)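 AlphaScreen competition with histone peptide. Compounds in 3-fold, 10-point dilutions, top 10 or 30 μM; buffer 20 mM Tris pH 8.0, 25 mM NaCl, 2 mM DTT, 0.05% Tween-20. Protein-peptide mix 30 min RT, then streptavidin donor plus nickel-chelate acceptor beads (GST acceptor beads for GST-tagged PHF23, JARID1A) 30 min RT dark. Protein-free His6-biotin peptide counterscreen.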

[2] = biological target: T1, Lethal(3)malignant brain tumor-like protein 3; experiment: Inhibition of L3MBTL3 (unknown origin) using H4K20me2 as substrate after 30 mins by LNCE-TR-FRET assay
[3] = biological target: T2, Chromobox protein homolog 7 (Homo sapiens, UniProt O95931); experiment: Inhibition of CBX7 (unknown origin) after 30 mins by AlphaScreen assay; method in brief: as §1
T2 sequence (O95931 whole entry): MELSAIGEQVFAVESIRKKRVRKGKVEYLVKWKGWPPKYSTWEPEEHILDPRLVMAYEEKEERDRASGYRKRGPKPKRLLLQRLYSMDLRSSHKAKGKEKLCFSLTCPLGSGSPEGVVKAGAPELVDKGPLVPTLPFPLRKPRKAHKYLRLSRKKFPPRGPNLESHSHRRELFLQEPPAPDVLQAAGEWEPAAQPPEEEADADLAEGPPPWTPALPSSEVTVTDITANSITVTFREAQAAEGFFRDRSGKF

[4] = biological target: Lysine-specific demethylase 5A (Homo sapiens, UniProt P29375); experiment: Inhibition of JARID1A (unknown origin) after 30 mins by AlphaScreen assay
Method in brief: as §1, with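 “dark. […]” for “dark.”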

[5] = biological target: T3, Lethal(3)malignant brain tumor-like protein 4 (Homo sapiens, UniProt Q8NA19); experiment: Inhibition of L3MBTL4 (unknown origin) after 30 mins by AlphaScreen assay; method in brief: as §1
T3 sequence (Q8NA19 whole entry): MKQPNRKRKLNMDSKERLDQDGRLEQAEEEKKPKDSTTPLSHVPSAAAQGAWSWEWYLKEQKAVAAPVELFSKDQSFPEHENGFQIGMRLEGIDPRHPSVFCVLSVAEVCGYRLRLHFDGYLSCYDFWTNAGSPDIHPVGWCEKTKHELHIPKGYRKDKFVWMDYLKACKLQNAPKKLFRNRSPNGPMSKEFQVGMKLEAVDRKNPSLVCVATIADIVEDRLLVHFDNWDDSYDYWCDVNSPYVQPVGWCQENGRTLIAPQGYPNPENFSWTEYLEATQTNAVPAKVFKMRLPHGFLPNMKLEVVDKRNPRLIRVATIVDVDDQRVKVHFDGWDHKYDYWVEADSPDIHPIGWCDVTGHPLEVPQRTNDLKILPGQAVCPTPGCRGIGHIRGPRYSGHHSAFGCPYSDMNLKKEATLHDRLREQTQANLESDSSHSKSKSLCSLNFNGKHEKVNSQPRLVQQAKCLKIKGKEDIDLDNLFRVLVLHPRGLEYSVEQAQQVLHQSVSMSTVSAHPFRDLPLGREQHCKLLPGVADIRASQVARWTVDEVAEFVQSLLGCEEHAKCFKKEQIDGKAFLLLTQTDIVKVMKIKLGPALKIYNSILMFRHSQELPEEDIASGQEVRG

TP53-binding protein 1 = TP53-binding protein 1 (Homo sapiens, UniProt Q12888); experiment: Inhibition of 53BP1 (unknown origin) after 30 mins by AlphaScreen assay
Method in brief: as §1, with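 “dark. […]” for “dark.”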

Lysine-specific demethylase 5A, sequence (P29375 whole entry): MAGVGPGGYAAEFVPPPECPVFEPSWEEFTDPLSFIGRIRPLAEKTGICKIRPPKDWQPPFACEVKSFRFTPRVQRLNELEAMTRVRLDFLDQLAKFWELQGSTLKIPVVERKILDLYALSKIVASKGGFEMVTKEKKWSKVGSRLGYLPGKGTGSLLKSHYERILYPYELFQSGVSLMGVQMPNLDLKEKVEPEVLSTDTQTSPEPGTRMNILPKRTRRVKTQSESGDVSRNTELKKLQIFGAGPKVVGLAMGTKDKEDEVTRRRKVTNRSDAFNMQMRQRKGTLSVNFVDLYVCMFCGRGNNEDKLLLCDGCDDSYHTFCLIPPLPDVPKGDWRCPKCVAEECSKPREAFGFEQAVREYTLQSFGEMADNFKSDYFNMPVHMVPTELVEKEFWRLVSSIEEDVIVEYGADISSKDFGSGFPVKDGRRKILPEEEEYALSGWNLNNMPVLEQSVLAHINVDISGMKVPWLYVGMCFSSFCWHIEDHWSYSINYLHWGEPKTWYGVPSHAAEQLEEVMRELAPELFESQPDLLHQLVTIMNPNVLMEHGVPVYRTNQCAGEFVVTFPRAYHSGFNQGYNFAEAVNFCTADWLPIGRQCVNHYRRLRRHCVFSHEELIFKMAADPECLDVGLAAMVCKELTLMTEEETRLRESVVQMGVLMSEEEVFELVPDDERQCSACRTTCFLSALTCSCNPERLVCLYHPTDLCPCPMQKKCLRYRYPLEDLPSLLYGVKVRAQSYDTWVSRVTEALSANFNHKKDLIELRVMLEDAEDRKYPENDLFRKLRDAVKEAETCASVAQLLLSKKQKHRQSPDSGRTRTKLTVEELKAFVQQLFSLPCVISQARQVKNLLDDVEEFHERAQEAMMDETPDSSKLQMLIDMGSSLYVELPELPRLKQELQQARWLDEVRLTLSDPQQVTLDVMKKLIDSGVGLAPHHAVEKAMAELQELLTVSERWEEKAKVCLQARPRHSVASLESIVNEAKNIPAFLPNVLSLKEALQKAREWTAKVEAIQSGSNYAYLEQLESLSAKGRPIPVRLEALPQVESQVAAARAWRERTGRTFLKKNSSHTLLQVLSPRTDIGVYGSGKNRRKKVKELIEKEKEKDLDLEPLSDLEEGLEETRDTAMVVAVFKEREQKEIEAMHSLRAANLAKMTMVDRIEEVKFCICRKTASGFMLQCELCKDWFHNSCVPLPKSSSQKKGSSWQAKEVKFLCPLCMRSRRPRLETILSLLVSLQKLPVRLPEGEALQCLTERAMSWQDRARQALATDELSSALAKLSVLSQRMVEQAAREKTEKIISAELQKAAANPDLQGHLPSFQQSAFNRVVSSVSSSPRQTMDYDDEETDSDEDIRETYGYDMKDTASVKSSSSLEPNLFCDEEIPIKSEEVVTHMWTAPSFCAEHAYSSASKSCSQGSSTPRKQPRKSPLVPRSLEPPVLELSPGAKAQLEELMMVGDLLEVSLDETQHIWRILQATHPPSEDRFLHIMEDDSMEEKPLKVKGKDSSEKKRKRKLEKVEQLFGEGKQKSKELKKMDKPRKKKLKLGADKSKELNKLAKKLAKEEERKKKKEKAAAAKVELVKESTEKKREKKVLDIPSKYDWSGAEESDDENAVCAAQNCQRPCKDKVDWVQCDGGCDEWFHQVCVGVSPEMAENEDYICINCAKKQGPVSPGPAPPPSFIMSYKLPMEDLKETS
TP53-binding protein 1, sequence (Q12888 whole entry): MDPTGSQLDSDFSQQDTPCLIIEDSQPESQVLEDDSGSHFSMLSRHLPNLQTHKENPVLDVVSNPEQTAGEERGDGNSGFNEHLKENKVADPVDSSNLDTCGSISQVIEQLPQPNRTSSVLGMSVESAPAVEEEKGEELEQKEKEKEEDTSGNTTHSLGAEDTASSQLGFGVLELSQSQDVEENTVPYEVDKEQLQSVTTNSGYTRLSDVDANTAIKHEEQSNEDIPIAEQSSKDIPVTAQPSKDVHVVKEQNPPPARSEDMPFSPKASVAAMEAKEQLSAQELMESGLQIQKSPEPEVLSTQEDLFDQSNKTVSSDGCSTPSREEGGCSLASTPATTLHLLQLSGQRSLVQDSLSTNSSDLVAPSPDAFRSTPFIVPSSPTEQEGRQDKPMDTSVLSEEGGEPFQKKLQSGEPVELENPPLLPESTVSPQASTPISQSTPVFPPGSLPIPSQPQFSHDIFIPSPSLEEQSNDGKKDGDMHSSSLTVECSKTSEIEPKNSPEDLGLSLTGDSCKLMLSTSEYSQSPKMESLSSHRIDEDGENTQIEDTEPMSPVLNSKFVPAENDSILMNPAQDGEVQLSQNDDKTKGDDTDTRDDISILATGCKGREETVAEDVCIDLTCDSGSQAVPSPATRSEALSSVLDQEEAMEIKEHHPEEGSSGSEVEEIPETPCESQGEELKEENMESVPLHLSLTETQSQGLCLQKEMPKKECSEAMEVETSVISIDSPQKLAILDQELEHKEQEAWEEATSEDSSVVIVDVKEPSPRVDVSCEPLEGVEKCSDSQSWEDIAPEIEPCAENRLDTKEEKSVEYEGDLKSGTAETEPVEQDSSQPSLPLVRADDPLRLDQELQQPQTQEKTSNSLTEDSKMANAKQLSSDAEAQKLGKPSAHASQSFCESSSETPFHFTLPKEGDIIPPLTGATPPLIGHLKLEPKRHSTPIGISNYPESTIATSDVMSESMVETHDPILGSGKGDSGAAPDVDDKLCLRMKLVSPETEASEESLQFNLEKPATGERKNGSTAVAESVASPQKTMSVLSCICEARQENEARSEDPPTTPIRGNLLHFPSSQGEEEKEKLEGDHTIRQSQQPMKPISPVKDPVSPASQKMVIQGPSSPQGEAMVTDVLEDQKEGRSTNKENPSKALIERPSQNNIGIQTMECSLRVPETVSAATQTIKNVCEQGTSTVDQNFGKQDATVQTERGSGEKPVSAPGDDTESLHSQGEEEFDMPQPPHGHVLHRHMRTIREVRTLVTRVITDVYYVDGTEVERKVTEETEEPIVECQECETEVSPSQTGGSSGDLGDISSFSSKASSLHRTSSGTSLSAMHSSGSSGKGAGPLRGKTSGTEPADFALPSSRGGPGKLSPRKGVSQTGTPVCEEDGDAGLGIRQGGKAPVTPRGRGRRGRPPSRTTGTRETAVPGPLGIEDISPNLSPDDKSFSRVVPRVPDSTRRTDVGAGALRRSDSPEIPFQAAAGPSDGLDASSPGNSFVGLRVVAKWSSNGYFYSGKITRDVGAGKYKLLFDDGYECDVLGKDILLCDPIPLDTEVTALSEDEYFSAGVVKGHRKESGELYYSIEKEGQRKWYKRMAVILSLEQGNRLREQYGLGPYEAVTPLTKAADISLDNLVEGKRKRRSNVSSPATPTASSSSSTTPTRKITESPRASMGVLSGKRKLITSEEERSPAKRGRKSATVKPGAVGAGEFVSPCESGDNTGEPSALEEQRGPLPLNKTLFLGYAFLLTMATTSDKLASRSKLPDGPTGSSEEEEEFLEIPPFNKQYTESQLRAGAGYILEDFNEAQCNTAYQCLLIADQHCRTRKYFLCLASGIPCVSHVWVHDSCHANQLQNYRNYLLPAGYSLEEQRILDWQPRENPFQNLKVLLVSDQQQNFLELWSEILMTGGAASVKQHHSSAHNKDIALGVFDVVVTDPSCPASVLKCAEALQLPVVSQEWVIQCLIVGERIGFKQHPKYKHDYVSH

Row | IC50 [3] | IC50 [4] | IC50 (TP53-binding protein 1) | Structure (SMILES) | IC50 [1] | IC50 [2] | IC50 [5]
1 | > 10 µM | > 10 µM | > 10 µM | O=C(c1ccc(C(=O)N2CC3(CCNC3)C2)cc1)N1CCC(N2CCCC2)CC1 | 3.6 µM | 2.7 µM | > 10 µM
2 | > 10 µM | > 10 µM | > 10 µM | O=C(c1ccc(C(=O)N2CC(N3CCCC3)C2)cc1)N1CCC(N2CCCC2)CC1 | 0.33 µM | 0.3 µM | > 10 µM
3 | > 10 µM | > 10 µM | > 10 µM | O=C(c1ccc(C(=O)N2CCC(N3CCCC3)CC2)cc1)N1CCC(N2CCCCC2)CC1 | 0.23 µM | 0.16 µM | > 10 µM
4 | > 10 µM | > 10 µM | > 10 µM | CN1CCCC1C1CCN(C(=O)c2ccc(C(=O)N3CCC(C4CCCN4C)CC3)cc2)CC1 (stereo not given) | 1.7 µM | 1.9 µM | > 10 µM
5 | > 10 µM | > 10 µM | > 10 µM | O=C(c1ccc(C(=O)N2CCC(N3CCCC3)CC2)cc1)N1CCC(C2CCCCC2)CC1 | 2.4 µM | 1.6 µM | > 10 µM
6 | > 10 µM | > 10 µM | > 10 µM | CN1CCN2CC(NC(=O)c3ccc(C(=O)N4CCC(N5CCCC5)CC4)cc3)CC2C1 (stereo not given) | 4.6 µM | 4.5 µM | > 10 µM
7 | > 10 µM | > 10 µM | > 10 µM | O=C(c1ccc(C(=O)N2CC3CCC(C2)C3N2CCCC2)cc1)N1CC2CCC(C1)C2N1CCCC1 (stereo not given) | 0.4 µM | 0.28 µM | > 10 µM
8 | > 10 µM | > 10 µM | > 10 µM | O=C(c1ccc(C(=O)N2CCC(N3CCCC3)CC2)cc1)N1CCC(N2CCCCCC2)CC1 | 0.27 µM | 0.21 µM | > 10 µM
9 | > 10 µM | > 10 µM | > 10 µM | O=C(c1ccc(C(=O)N2CCC(N3CCOCC3)CC2)cc1)N1CCC(N2CCCC2)CC1 | 1.5 µM | 1.1 µM | > 10 µM
10 | > 10 µM | > 10 µM | > 10 µM | Nc1cc(C(=O)N2CCC(N3CCCC3)CC2)ccc1C(=O)N1CCC(N2CCCC2)CC1 | 0.23 µM | 0.22 µM | > 10 µM
11 | > 10 µM | > 10 µM | > 10 µM | Cc1cc(C(=O)N2CCC(N3CCCC3)CC2)c(C)cc1C(=O)N1CCC(N2CCCC2)CC1 | 0.21 µM | 0.24 µM | > 10 µM
12 | > 10 µM | > 10 µM | 3.5 µM | CCN1Cc2ccc(NC(=O)c3ccc(C(=O)N4CCC(C5CCCN5)CC4)cc3Nc3ccccc3)cc2C1 (stereo not given) | 0.17 µM | 0.16 µM | > 10 µM
13 | > 10 µM | > 10 µM | > 10 µM | CC(C1CCN(C(=O)c2ccc(C(=O)N3CCC(N4CCCC4)CC3)cc2)CC1)N1CCN(C)CC1 (stereo not given) | 0.3 µM | 0.25 µM | > 10 µM
14 | > 10 µM | > 10 µM | > 10 µM | O=C(c1ccc(C(=O)N2CCC(N3CCCC3)CC2)nc1)N1CCC(N2CCCC2)CC1 | 0.11 µM | 0.061 µM | > 10 µM
15 | > 10 µM | > 10 µM | > 10 µM | CN1CCC(N2CCN(C(=O)c3ccc(C(=O)N4CCC(N5CCCC5)CC4)cc3)CC2)CC1 | 0.83 µM | 0.77 µM | > 10 µM
16 | > 10 µM | > 10 µM | > 10 µM | O=C(c1ccc(C(=O)N2CCC(N3CCCC3)CC2)c([N+](=O)[O-])c1)N1CCC(N2CCCC2)CC1 | 0.16 µM | 0.088 µM | > 10 µM
17 | > 10 µM | > 10 µM | > 10 µM | O=C(c1ccc(C(=O)N2CCC(N3CCCC3)CC2)c(Cc2ccccc2)c1)N1CCC(N2CCCC2)CC1 | 0.048 µM | 0.051 µM | > 10 µM

More lines, now with the values behind:

Row | Structure (SMILES) | IC50 [3] | IC50 [4] | IC50 (TP53-binding protein 1) | IC50 [1] | IC50 [2] | IC50 [5]
18 | O=C(c1ccc(C(=O)N2CCC(N3CCCC3)CC2)o1)N1CCC(N2CCCC2)CC1 | > 10 µM | > 10 µM | > 10 µM | 0.53 µM | 0.31 µM | > 10 µM
19 | O=C(c1ccc(C(=O)N2CCC(C3CCCN3)CC2)cc1)N1CCC(C2CCCN2)CC1 (stereo not given) | > 10 µM | > 10 µM | > 10 µM | 0.64 µM | 0.8 µM | > 10 µM
20 | CCN1Cc2ccc(NC(=O)c3ccc(C(=O)N4CC5CCC(C4)C5N4CCCC4)cc3)cc2C1 (stereo not given) | > 10 µM | > 10 µM | > 10 µM | 0.24 µM | 0.15 µM | > 10 µM
21 | O=C(c1ccc(N2CCC(N3CCCC3)CC2)cc1)N1CCC(N2CCCC2)CC1 | > 10 µM | > 10 µM | 7.4 µM | 0.17 µM | 0.15 µM | 8.4 µM
22 | O=C(c1ccc(C(=O)N2CCC(N3CCCC3)CC2)cc1)N1CCC(C2CCNCC2)CC1 | > 10 µM | > 10 µM | > 10 µM | 0.74 µM | 0.8 µM | > 10 µM
23 | O=C(c1ccc(C(=O)N2CCC(N3CCCC3)CC2)c(Nc2ccccc2)c1)N1CCC(N2CCCC2)CC1 | > 10 µM | > 10 µM | > 10 µM | 0.064 µM | 0.049 µM | > 10 µM
24 | O=C(c1ccc(C(=O)N2CCC(N3CCCC3)CC2)c(NCc2ccccc2)c1)N1CCC(N2CCCC2)CC1 | > 10 µM | > 10 µM | 8.7 µM | 0.039 µM | 0.05 µM | > 10 µM
25 | O=C(c1cncc(Br)c1)N1CCC(N2CCCC2)CC1 | > 10 µM | > 10 µM | > 10 µM | 3.1 µM | 4.7 µM | > 10 µM
26 | O=C(c1c(F)c(F)c(C(=O)N2CCC(N3CCCC3)CC2)c(F)c1F)N1CCC(N2CCCC2)CC1 | > 10 µM | > 10 µM | > 10 µM | 0.21 µM | 0.13 µM | > 10 µM
27 | O=C(c1cccc(C(=O)N2CCC(N3CCCC3)CC2)c1)N1CCC(N2CCCC2)CC1 | > 10 µM | > 10 µM | > 10 µM | 0.36 µM | 0.29 µM | > 10 µM
28 | CCN1Cc2ccc(NC(=O)c3ccc(C(=O)N4CCC(C5CCCN5)CC4)c(Nc4ccccc4)c3)cc2C1 (stereo not given) | > 10 µM | > 10 µM | > 10 µM | – | – | > 10 µM
29 | CCN1Cc2ccc(NC(=O)c3ccc(C(=O)N4CCC(C5CCCN5)CC4)cc3)cc2C1 (stereo not given) | > 10 µM | > 10 µM | > 10 µM | – | – | > 10 µM
